For experiment [1], the system named is SKW3 T cells expressing TCR55. As to the kind of experiment: pERK1/2 phospho-flow cytometry, TCR55 cells. Format: cell-based, human. The following applies: peptide-pulsed KG-1 cells or OKT3, 15 minutes, result in words. For orientation: Flow cytometry measures light scatter and fluorescence of single cells or particles in a stream.
For experiment [2], the system named is TCR55-transduced 58−/− T cells. As to the kind of experiment: IL-2 ELISA, TCR55-transduced cell line. Format: cell-based, murine. The following applies: peptide-pulsed KG-1 APCs or OKT3, 24 hrs, result in words. The procedure, abridged:
(§1)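 58−/− cells carrying the TCR were rested overnight in complete RPMI. KG-1 APCs were pulsed with peptide for 2 h or overnight at 37 °C, washed, and mixed 1:1 with the T cells for 24 hrs at 37 °C. Secreted mouse IL-2 was measured by sandwich ELISA (avidin-HRP, TMB, H3PO4 stop) read at 450 and 570 nm. Biological and technical triplicates.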
(In general: ELISA stands for enzyme-linked immunosorbent assay.)

Experiment [3] concerns TCR589-transduced 58−/− T cells. The experiment in a line: IL-2 ELISA, TCR589-transduced cell line. The class given is cell-based, murine. The following applies: peptide-pulsed KG-1 APCs or OKT3, 24 hrs, result in words. An outline of the steps:
as §1

Experiment [4] has as its system SKW3 T cells expressing TCR589. As to the kind of experiment: pERK1/2 phospho-flow cytometry, TCR589 cells. The class given is cell-based, human. The following applies: peptide-pulsed KG-1 cells or OKT3, 15 minutes, result in words. The procedure, abridged:
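SKW3 cells were rested overnight. Peptide-pulsed KG-1 cells (2 h) were washed and mixed 1:1 with them (125,000 each), then co-cultured 15 min at 37 °C. Cells were fixed in 4% PFA then Cytofix (30 min, 37 °C), permeabilised in ice-cold methanol or Perm Buffer III, and stained 1 h at RT with anti-pERK1/2 (1:50) and anti-CD3. Mean pERK MFI of CD3+ cells by flow. Biological and technical triplicates.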

For the substance “OKT3: anti-CD3 antibody (clone OKT3), non-specific TCR stimulus”, the “ERK1/2 phosphorylation (pERK)” value in experiment [1] and in experiment [4] was “robust ERK1/2 phosphorylation” throughout. The IL-2 secretion entry in experiment [2] and in experiment [3] was “responded similarly” throughout.
